Hits are enriched below; roughly 1.7% of the tested compounds scored in any of these assays.
EBNA-1 inhibitor: blocks EBNA-1 binding to DNA. inhibition, % at 14.8 µM. EBNA-1 DNA binding, fluorescence polarization. 300,000 compounds, 0.34% hits; in the data active = inhibition above about 28%
PP5 inh: blocks human protein phosphatase 5 activity | purified PP5c, OMFP substrate fluorescence | inhibition, % at 6.7 µM | 320,000 compounds, 0.18% hits | AID 1987;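 active = inhibition above the campaign's mean inhibition across all tested compounds plus 3 SD, cut at about 9.5% in these data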;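 also: 0% = DMSO only and 100% = 100 µM cantharidin control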
Target sequence (P53041 whole entry, looked up): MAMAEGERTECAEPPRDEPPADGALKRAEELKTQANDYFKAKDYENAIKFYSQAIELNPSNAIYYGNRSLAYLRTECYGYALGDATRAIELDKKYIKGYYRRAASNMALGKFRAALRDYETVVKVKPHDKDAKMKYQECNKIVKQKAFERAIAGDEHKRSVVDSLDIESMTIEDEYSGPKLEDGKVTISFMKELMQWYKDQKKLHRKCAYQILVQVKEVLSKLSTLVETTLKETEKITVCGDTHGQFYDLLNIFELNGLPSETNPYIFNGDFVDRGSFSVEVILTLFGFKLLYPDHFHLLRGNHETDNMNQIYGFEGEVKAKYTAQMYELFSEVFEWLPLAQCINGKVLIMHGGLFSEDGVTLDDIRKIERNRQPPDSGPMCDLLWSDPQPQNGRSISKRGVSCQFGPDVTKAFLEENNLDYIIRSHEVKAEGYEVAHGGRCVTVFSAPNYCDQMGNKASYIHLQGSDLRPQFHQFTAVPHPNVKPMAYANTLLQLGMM
PP1 inh: blocks human PP1-alpha phosphatase, a PP5 counter-screen; 320,000 compounds, 0.9% hits; AID 2235; inhibition, % at 6.7 µM; purified PP1alpha, OMFP fluorescence;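 active = inhibition above the mean inhibition of all tested compounds plus 3 SD, computed separately for each screening campaign, cut at about 15% in these data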
ZTA counter: ZTA (EBV) inhibition in EBNA-1 counter-screen; inhibition, % at 11 µM; P03206; AID 2234; 320,000 compounds, 0.15% hits; ZTA-DNA binding, fluorescence polarization; in the data active = inhibition above about 33%
HCV core dimer: HCV core protein dimerization inhibition | TR-FRET GST/Flag-core106 dimerization, 1536-well | 300,000 compounds, 0.33% hits | inhibition, % at 5 µM;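 active = inhibition above the mean of all tested compounds plus 3 SD, set per screening campaign, cut at about 45% in these data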
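test system = GST/Flag-tagged HCV core106 proteins | probe or stimulus = Eu donor and XL665 acceptor anti-tag antibodies | times = compound-protein-antibody incubation 4 h at 22.5 °C | signal = TR-FRET, excitation 340 nm, emission 617 and 671 nm | measure = percent inhibition of core106 dimerization signal | controls = wells lacking GST-core106 and wells with excess unlabelled core106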
* = called active by the depositor; / = not tested or not shown; + = active, no number.

SMILES	EBNA-1 inhibitor	PP5 inh	PP1 inh	ZTA counter	HCV core dimer
O=c1[nH]c(=S)[nH]c2c1C(c1ccc(Br)cc1)c1c([nH]c(=S)[nH]c1=O)O2	30.9*	-0.4	9.4	66.6*	29.9
Cc1cccc2c(N=Nc3ccc(S(=O)(=O)Nc4ccc(Cl)cc4)cc3[N+](=O)[O-])c(O)[nH]c12	-0.9	-1.6	-0.1	-6.1	49.1*
O=C(NCc1ccccc1)C1=C[C@@H](c2ccccc2)C[C@@H](OCc2ccc(CO)cc2)O1	1.6	1.6	0.0	0.0	9.4
O=C(CSc1nnc(SCc2ccccc2)s1)N/N=C/C=C/c1ccccc1[N+](=O)[O-]	7.3	4.5	15.6*	-10.5	4.0
Cc1onc(-c2ccccc2Cl)c1C(=O)NCc1ccco1	9.2	0.2	5.9	-5.8	57.2*
COc1ccc(/C=c2\s/c(=C(/C#N)C(=O)NCc3ccco3)n(-c3ccccc3)c2=O)cc1	13.5	-3.0	-2.5	4.1	58.3*
CCc1cc2cc(C(=O)Nc3ccc(C)cc3)sc2s1	2.8	0.1	-0.6	4.8	51.9*
COc1ccccc1NC(=O)c1cc(S(=O)(=O)NC2CCCC2)ccc1F	-26.6	2.8	1.2	-0.7	2.0
CCC(/C=C1\Sc2ccc(OC)cc2N1CCO)=C\c1sc2ccc(OC)cc2[n+]1CCO	44.5*	2.3	1.7	84.1*	-264.7
O=C1CCCC2=C1C(c1ccc(Br)cc1)c1c([nH]c(=S)[nH]c1=O)N2 (stereo not given)	8.5	0.1	6.7	5.3	-1.8
COc1ccc(Nc2nnc(Cc3ccc(Cl)cc3)c(=O)[nH]2)c(OC)c1	-10.0	0.8	-0.3	28.2	1.4
CCn1c2ccccc2c2cc(NC(=O)Cc3ccc(S(=O)(=O)N4CCOCC4)s3)ccc21	8.7	1.1	8.0	15.1	60.0*
CCOc1ccc(C(=O)Nc2ccc(S(=O)(=O)N3CCOCC3)cc2)cc1OCC	-0.2	1.6	-3.1	7.7	2.7
O=C(/C=C/c1ccc(OCCCF)cc1)NCc1cccc(Cl)c1	12.2	1.5	2.7	0.4	4.0
CCOC(=O)N1CCN(S(=O)(=O)c2ccc(C(=O)Nc3nnc(C)o3)cc2)CC1	-7.2	0.7	7.4	3.3	1.2
Cc1c(N2C(=O)/C(=C\c3ccc(N(C)C)cc3)N(C)C2=S)c(=O)n(-c2ccccc2)n1C	-4.5	7.6	15.7*	-7.7	-2.2
CC(C)N(C(=O)COC(=O)CNC(=O)c1ccc(Br)cc1)c1ccccc1	-10.5	-5.0	-6.9	5.7	-6.1
CCCNC(=O)Cn1cnc2sc(C(=O)NCCN(CC)CC)c(C)c2c1=O	-10.4	4.7	16.3*	-4.5	-7.2
COc1ccc(C(=O)NC(=S)Nc2ccc(N3CCCC3)cc2)cc1	-9.5	-0.7	-1.4	-4.6	8.8
Cc1ccc(OCC(=O)Nc2ccc(N3CCCC3)cc2)cc1C	5.2	0.5	12.8	1.4	16.8
N#C/C(=C\c1cc(Br)ccc1F)C(=O)NC1CC1	4.0	0.6	-5.1	-1.9	1.3
Cc1ccc(S(=O)(=O)NC(=O)Nc2ccc(N(C)C)cc2)cc1	+	1.4	6.2	+	-154.8
Cc1ccc(C(C)C)cc1OCC(=O)Nc1ccc(N2CCCCC2)cc1	-3.6	0.7	2.7	-0.4	-3.3
Cc1cccc(NC(=S)NC(=O)/C=C/c2ccco2)c1	-14.1	1.6	3.1	-1.3	32.4
O=C1CC(c2ccco2)Cc2nc(Nc3nc(-c4ccccc4)c4ccccc4n3)ncc21 (stereo not given)	9.6	0.2	26.2*	8.9	59.1*
SMILES	EBNA-1 inhibitor	PP5 inh	PP1 inh	ZTA counter	HCV core dimer
Cc1ccc(-n2c(C)cc(/C=N/NC(=O)Cn3c4ccccc4c(=O)c4ccccc43)c2C)cc1	9.2	-1.6	14.1	11.6	67.8*
CCN(CC)c1ccc(C(=O)OCc2cc(=O)oc3cc(O)ccc23)cc1	1.2	1.4	3.3	-5.8	49.7*
COc1ccc(CCn2c(C)cc(C(=O)COC(=O)c3ccc(NC(=O)CC#N)cc3)c2C)cc1	3.4	2.0	13.5	0.3	49.6*
O=c1cc(CSc2nnnn2-c2ccccc2)nc2sccn12	7.9	-0.4	-4.4	-3.2	4.1
CCCCCOc1ccc(C(=O)CCC(=O)Nc2ccc(NC(C)=O)cc2)cc1	11.8	0.1	0.0	12.2	6.4
CC(C)(C)C1CCc2nc(NC(=O)Cc3cn4ccsc4n3)sc2C1 (stereo not given)	0.9	5.6	15.6*	-0.3	11.8
CCN(CC)C(=O)Cn1cnc2sc(C(=O)Nc3cc(OC)c(OC)c(OC)c3)c(C)c2c1=O	5.8	6.1	15.2*	0.1	-18.9
Cc1ccc(C(=O)NC2CCN(S(=O)(=O)c3ccccc3F)CC2)cc1	2.2	0.6	1.7	-4.0	5.8
CC(=O)NC(CSC(CC(=O)c1ccco1)c1ccc(C)cc1)C(=O)O (stereo not given)	-5.4	1.8	-2.5	-0.7	-2.7
COc1ccc2cc3c(N)nn(C(=O)c4ccccc4Cl)c3nc2c1	-9.8	2.8	-19.1	21.4	-4.8
O=C(/C=C/c1ccc(OCCCF)cc1)Nc1ccnc(-c2ccncc2)n1	-1.5	2.9	15.6*	13.9	8.1
CCOC(=O)c1sc2nc3c(SCCC#N)cc(C(=O)c4cc(F)ccc4O)cn3c(=O)c2c1C	-10.7	-1.2	-2.0	12.6	50.2*
CCCNC(=O)Cn1cnc2sc(C(=O)Nc3cc(OC)c(OC)c(OC)c3)c(C)c2c1=O	4.4	2.6	1.4	3.2	-1.3
CC(CC(=O)O)CC(=O)Nc1ccc(Br)cc1 (stereo not given)	3.3	2.4	-0.6	16.5	-2.0
COc1ccc(-c2noc(CN3CCCC(OCc4ccccn4)C3)n2)cc1 (stereo not given)	6.7	1.8	-5.8	7.0	6.8
Cc1ccc(C)n1-c1cccc(N)c1	7.2	0.2	14.8	-6.9	64.2*
COc1ccccc1-n1c(CNc2c(C)cccc2C)nnc1SCC(=O)N1CCOCC1	-1.6	1.4	-0.8	-5.6	-1.6
COc1ccc(OC)c(NC(=S)NCc2ccco2)c1	7.8	-0.1	0.6	20.6	-10.2
Cc1ccc(/C=C2/SC(=S)N(CC(=O)Nc3ncc(Cc4ccc(C)cc4)s3)C2=O)cc1	3.3	-0.2	2.1	-8.2	69.9*
C=CCn1c(SCC(=O)c2c(N)n(CCC)c(=O)n(C)c2=O)nnc1-c1ccncc1	-0.1	-0.5	-4.5	1.2	-3.5
CC1CCN(Cc2c(C(=O)N/N=C/c3cccc(C(F)(F)F)c3)nnn2-c2nonc2N)CC1	1.1	4.6	16.2*	3.8	9.4
COc1ccc(Cc2nnc(Nc3ccc(Cl)cc3)[nH]c2=O)cc1	7.7	1.4	17.5*	16.6	10.5
